Blank lines part the entries; values can stand above or below the compound they belong to.
Legend:
[1] = target: Large neutral amino acids transporter small subunit 1 (Rattus norvegicus) (UniProt Q63016); test: Binding affinity at LAT1 in rat brain assessed Inhibition of [14C]L-leucine PA uptake at 70 uM; assay type: tissue-based
In short: (§1)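 In situ rat brain perfusion with pH 7.4 bicarbonate-buffered saline (37 °C, 95% O2/5% CO2). [14C]L-leucine 0.2 µCi/mL perfused 30 s alone (100% PA product) or co-perfused with 70 µM prodrug. PA product derived from brain radioactivity measured by liquid scintillation counting; [14C]sucrose (0.2 µCi/mL) used as vascular marker. Inhibition relative to control PA; n=3–5.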

[2] = Stability in rat serum assessed as half life of hydrolysis; assay type: ADME, cell-free
In short: (§2)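 Enzymatic hydrolysis at 37 °C in rat serum diluted to 80%, brain homogenate diluted to 20%, or liver homogenate diluted to 50% (v/v) with 0.16 M phosphate buffer pH 7.4. Aliquots taken into acetonitrile to precipitate protein, then analysed by HPLC. Pseudo-first-order half-lives; n=3.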

[3] = Stability in aqueous buffer at pH 7.4; assay type: physicochemical
In short: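 Chemical hydrolysis in 0.16 M phosphate buffer pH 7.4 (ionic strength 0.5) at 37 °C in a thermostatted water bath. Disappearance followed by HPLC; pseudo-first-order half-life; n=2.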

Brain [4] = test: Drug uptake in rat brain at 64 uM by perfusion technique; assay type: ADME, tissue-based; conditions: in vivo
In short: (§3)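 Rat brain perfused in situ for 60 s at 37 °C with 64 µM prodrug, alone or with 2 mM BCH added to the medium. Vasculature washed 30 s with cold prodrug-free medium. Brain uptake in pmol/mg/min quantified by HPLC after extraction; n=3; two-tailed independent t test.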

[5] = Stability in rat liver assessed as half life of hydrolysis; assay type: ADME, tissue-based; in short: as §2
[6] = target: Large neutral amino acids transporter small subunit 1 (Rattus norvegicus) (UniProt Q63016); test: Inhibition of [14C]L-leucine uptake at LAT1 in rat brain at 70 uM by perfusion technique; assay type: tissue-based; in short: as §1
[7] = Stability in rat brain assessed as half life of hydrolysis; assay type: ADME, tissue-based; in short: as §2
Brain [8] = test: (§4) Drug uptake in rat brain after 60 secs perfusion; assay type: ADME, tissue-based; conditions: in vivo, 1 min
In short: (§5)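 In situ rat brain perfusion, 60 s at 37 °C, with seven prodrug concentrations from 0 to 138 µM in bicarbonate-buffered saline pH 7.4. Vasculature then washed 30 s with cold (5 °C) prodrug-free medium. Brain hemisphere homogenised, acidified, ethyl acetate-extracted and analysed by HPLC. Km and Vmax from nonlinear Michaelis–Menten fit; mean ± SD, n=3.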

[9] = as §4; assay type: ADME, tissue-based; conditions: brain, other: perfusion; in short: as §5
Brain [10] = test: Drug uptake in rat brain at 64 uM in presence of 2-aminobicyclo(2,2,1)heptane-2-carboxylic acid by perfusion technique; assay type: ADME, tissue-based; conditions: in vivo; in short: as §3

Chain of Large neutral amino acids transporter small subunit 1 (Rattus norvegicus) (Q63016 whole entry, looked up, the tested form may be a part): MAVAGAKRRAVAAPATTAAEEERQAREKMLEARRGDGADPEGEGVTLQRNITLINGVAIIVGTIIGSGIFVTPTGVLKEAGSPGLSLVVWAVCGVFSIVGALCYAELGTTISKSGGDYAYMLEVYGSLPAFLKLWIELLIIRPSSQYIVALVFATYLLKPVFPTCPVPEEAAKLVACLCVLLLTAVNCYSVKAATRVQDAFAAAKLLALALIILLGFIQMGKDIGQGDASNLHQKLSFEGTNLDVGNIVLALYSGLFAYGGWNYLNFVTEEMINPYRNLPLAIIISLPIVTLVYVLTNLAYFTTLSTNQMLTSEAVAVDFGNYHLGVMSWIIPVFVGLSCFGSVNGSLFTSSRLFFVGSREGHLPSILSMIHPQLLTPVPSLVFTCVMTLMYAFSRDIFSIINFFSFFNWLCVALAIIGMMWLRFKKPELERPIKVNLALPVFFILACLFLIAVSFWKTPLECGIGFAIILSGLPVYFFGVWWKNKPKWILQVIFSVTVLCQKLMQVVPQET

Activity [1]: 0.0212 mL/s/g
Compound: CC(C)C[C@H](N)C(=O)OCCOC(=O)C(C)c1cccc(C(=O)c2ccccc2)c1 (stereo partly drawn)

Activity [1]: 0.0191 mL/s/g
Compound: CC(C(=O)NC(Cc1ccccc1)C(=O)O)c1cccc(C(=O)c2ccccc2)c1 (stereo not drawn)

Activity [1]: 0.0282 mL/s/g
Compound: CC(C(=O)OCCOC(=O)[C@@H](N)Cc1ccccc1)c1cccc(C(=O)c2ccccc2)c1 (stereo partly drawn)

half-life [2]: 10.2 min
half-life [3]: 1350 min
Drug uptake (Brain [4]): 0.846 pmol/min/mg
half-life [5]: 2.8 min
inhibition [6]: 98.5%
half-life [7]: 4.4 min
Vmax (Brain [8]): 1.41 pmol/min/mg
Km at 1 min [9]: 22.5 µM
Drug uptake (Brain [10]): 0.362 pmol/min/mg
Compound: CC(C(=O)Oc1ccc(C[C@H](N)C(=O)O)cc1)c1cccc(C(=O)c2ccccc2)c1.Cl (stereo partly drawn)

Activity [1]: 0.0266 mL/s/g
Compound: CC(C)CC(NC(=O)C(C)c1cccc(C(=O)c2ccccc2)c1)C(=O)O (stereo not drawn)
